Measured values: article PMC5935509 (Bioactive Materials, 2017)

Test system: HeLa cells
Assay: Cytotoxicity measurement, CCK-8 cell viability assay
Type: cell-based
Conditions: 24 h of incubation, mean, n = 4
How it was run: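 HeLa cells seeded at 10⁴ cells/well. For the combination arm, anticancer drug was added first (final 1, 10 or 100 µM), then self-assembling peptide at final 16 or 26 µM, charge-matched between peptides. Peptide-alone wells received the same peptide levels. After 24 h, drug and peptide were removed and viability read by CCK-8 absorbance at 450 nm. Four replicates, mean ± SD.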

Question: What does the source list for COc1cccc2c1C(=O)c1c(O)c3c(c(O)c1C2=O)C[C@@](O)(C(=O)CO)C[C@@H]3O[C@H]1C[C@H](N)[C@H](O)[C@H](C)O1 [DOX, Doxorubicin]?
Answer: cell viability (1 μM DOX, K10 16 μM or K6 26 μM): 70%; cell viability (100 μM DOX): 18%
